Bioassay records (PubChem)
An excerpt weighted towards active compounds, which were near 3.2% of everything screened.
MEKK3 PB1 HTS = modulators (inhibitors or enhancers) of MEK5 binding to human MEKK3 PB1 domain. AID 1529. actives 1.4% (n = 290,000). bead-based flow cytometry, Alexa488-MEK5 binding to MEKK3; actives lie on both sides; 0 = blocked by unlabeled MEK5, 100 = vehicle. binding response (% of control), % at 10 µM. Q99759;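 active = binding response more than 3 SD above or below the average of its plate-row segment, actives on both sides; inconclusive = wells at one plate position flagged as instrument error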;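 also: Alexa488 bead fluorescence after subtracting the streptavidin-only scavenger bead signal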
MEKK2wt PB1 HTS = raises or lowers MEK5 binding to wildtype human MEKK2 PB1 domain | Q9Y2U5 | bead flow cytometry, Alexa488-MEK5 binding to MEKK2 WT; actives lie on both sides | binding response (% of control), % at 10 µM | actives 1.1% (n = 290,000) | AID 1531; in the data active = binding response below about 67% or above about 130%; inconclusive = no clear call, values can overlap the other calls; inactive = in between
Apaf1 inhib = inhibitors of human Apaf-1 apoptosome; reconstituted apoptosome caspase-3 activity, DEVD-Rh110 fluorescence; inhibition, % at 20 µM; actives 0.71% (n = 330,000); O14727; active = inhibition of at least 40% at 20 µM;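 also: plate controls were DMSO wells for no effect and DEVD-CHO caspase inhibitor wells for full effect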
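Medium: Hepes buffer, pH 7.5 / System: biochemical Apaf-1 apoptosome reconstitution / Measured by: Rh110 fluorescence, excitation 480 nm, emission 540 nm / Times: compound with Apaf-1, dATP, procaspase-3 30 min, then 50 min reaction, room temperature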
MEKK2mut PB1 HTS = signal of MEK5 binding to mutant human MEKK2 PB1 domain; bead flow cytometry, Alexa488-MEK5 binding to MEKK2 mutant; percent response, % at 10 µM; actives 0.35% (n = 290,000); AID 1530; in the data active = percent response above about 24%, passing the limit was not always enough
DSG3 Ab inh = human desmoglein-3 autoantibody binding inhibition | P32926 | DSG3-coupled beads, scFv-anti-DSG3-GFP binding, flow cytometry; active compounds read low | binding (percent of control), % at 10 µM | actives 0.48% (n = 310,000) | AID 588358;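 active = binding more than 3 SD below its plate's average and above zero; inconclusive = below that plate limit but binding exactly zero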;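 also: hits lower antibody fragment binding to DSG3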
UBC13 polyUb = blocks human UBC13 polyubiquitin chain formation; P61088; TR-FRET; inhibition, % at 20 µM; AID 485273; actives 0.47% (n = 330,000); in the data active = inhibition above about 45%, passing the limit was not always enough; inconclusive = no clear call, values can overlap the other calls
MEKK2wt confirm = raises or lowers MEK5 binding to wildtype human MEKK2, retest. shares compounds with MEKK3 PB1 HTS. bead flow cytometry, Alexa488-MEK5 binding to MEKK2 WT; actives lie on both sides. binding response (% of control), % at 10 µM. actives 2.4% (n = 5,900). AID 1892; in the data active = binding response below about 16% or above about 210%; inactive = in between
MEKK2mut confirm = signal of MEK5 binding to mutant human MEKK2, retest. shares compounds with MEKK3 PB1 HTS. bead flow cytometry, Alexa488-MEK5 binding to MEKK2 mutant. percent response, % at 10 µM. actives 2% (n = 5,900). AID 1893; in the data active = percent response mostly above about 71%, no sharp cut-off; inactive = mostly below about 38%;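 also: higher means compound restores mutant binding toward wildtype level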
MEKK3 confirm = confirmation of inhibitors of MEK5 binding to human MEKK3; actives 1.8% (n = 5,900); shares compounds with MEKK3 PB1 HTS; bead flow cytometry, Alexa488-MEK5 binding to MEKK3; active compounds read low; binding response (% of control), % at 10 µM;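 active = binding response below 72% of control, or above a set upper limit, though filed actives all read lower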;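 also: 100% = DMSO only wells and 0% = binding blocked by excess unlabeled MEK5; lower values mean stronger disruption of MEK5 binding to MEKK3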
* hit, by the source's call; ? = inconclusive; / = no result shown; [ ] = remark or other dose.

SMILES | MEKK3 PB1 HTS | MEKK2wt PB1 HTS | Apaf1 inhib | MEKK2mut PB1 HTS | DSG3 Ab inh | UBC13 polyUb | MEKK2wt confirm | MEKK2mut confirm | MEKK3 confirm
CCOC(=O)C1=C(N)OC2=C(C(=O)CC(C)(C)C2)C1c1ccc(C)s1 (stereo not drawn) | 110 | 105 | 10 | 0 | 106 | 0 | / | / | /
Oc1ccccc1-c1nnc(-c2ccc(C(F)(F)F)cc2)o1 | 81*[inhibitor] | 82 | 13 | -5 | 101 | 4 | 101 | -3 | 102
CCN1CCN(CC(=O)Nc2cc(S(=O)(=O)N(CC)c3ccccc3)ccc2Cl)CC1 | / | / | 12 | / | 134 | 10 | / | / | /
COc1cc2[nH]c3c(Cl)ncnc3c2cc1OC | 71*[inhibitor] | 94 | 9 | 1 | 84 | 27 | 108 | 14 | 103
CCCCN(CCCC)S(=O)(=O)c1ccc(NC(=O)Cc2cccs2)cc1 | 112 | 143* | 7 | 15 | 93 | -1 | 104 | -8 | 104
O=C1CN(C(=O)COC(=O)CCc2ccccc2O)c2ccccc2N1 | / | / | -3 | / | 97 | 7 | / | / | /
O=C(OCC(=O)c1c[nH]c2ccccc12)c1cccc(S(=O)(=O)N2CCCCCC2)c1 | 130* | 128 | -3 | 3 | 100 | 1 | 114 | 5 | 107
Cc1cccc(-c2sc(Nc3ccccc3)n[n+]2-c2ccccc2)c1 | / | / | 6 | / | 103 | 2 | / | / | /
O=C(NNC(=O)c1nn(-c2ccc(F)cc2)ccc1=O)Nc1cccc(Cl)c1 | 100 | 102 | -15 | 2 | 97 | 10 | / | / | /
O=C(CSc1nnc(-c2ccncc2)n1-c1ccc(Cl)cc1)NCc1cccs1 | 124* | 120 | 5 | 9 | 94 | 6 | 102 | -3 | 102
C[C@@H]1CN([C@H](C)CO)S(=O)(=O)c2ccc(-c3ccc(C#N)cc3)cc2O[C@H]1CN(C)C(=O)Nc1cc(F)ccc1F | / | / | / | / | 103 | / | / | / | /
CN(C)c1nc(-c2ccccc2)c2cc(Cl)ccc2n1 | 97 | 89 | 12 | 0 | ? | 23 | / | / | /
CCc1ccc(C(=O)c2cnc3ccc(OC)cc3c2N2CCN(CC)CC2)cc1 | 56 | 82 | 12 | -7 | 106 | 11 | / | / | /
O=C(COC(=O)c1ccc(S(=O)(=O)C(F)F)cc1)Nc1ccccc1C(=O)NC1CC1 | / | / | -2 | / | 95 | 3 | / | / | /
COC(=O)c1ccc(CNC(=O)Cn2nnnc2CN(C)C(C)C)cc1 | 99 | 103 | -2 | 3 | 118 | -3 | / | / | /
Fc1ccccc1CNC(=S)Nc1cccc(C(F)(F)F)c1 | 134* | 99 | 13 | -1 | 99 | 15 | 110 | 8 | 111
COc1ccc(-c2coc3c(CN4CCCCC4)c(O)c(CN4CCCCC4)c(O)c3c2=O)cc1 | 107 | 144* | 42* | 18 | / | 35 | 150 | 31 | 105
c1ccc(COc2ccc(-c3sc(Nc4ccccc4)n[n+]3-c3ccccc3)cc2)cc1 | 109 | 221* | 9 | 38* | / | -23 | 185 | 55 | 110
CC(=O)c1ccc(OCCOc2ccc(C#N)cc2)cc1 | 130* | 127 | -4 | 24 | 93 | 11 | 102 | 6 | 104
Cc1ccc(OCC(=O)NNC(=S)NC(=O)C2CCCCC2)c(C)c1 | 102 | 107 | 10 | 8 | 105 | -4 | / | / | /
CCOC(=O)N1CCC(N(CCN(C)C)C(=S)Nc2ccccc2C)CC1 | 130* | 108 | 5 | 1 | 105 | 9 | 108 | 12 | 106
CC(C)(C)c1ccc(C(=O)NCCC(=O)Nc2cc(Cl)ccc2N2CCOCC2)cc1 | / | / | 33 | / | 99 | 10 | / | / | /
CC[C@H]1C(=O)[C@@H](Cc2ccccc2)[C@@H]2CCN3C(=O)CCC[C@H]1[C@H]23 | / | / | / | / | 105 | / | / | / | /
COc1cc(OC)cc(C(=O)N2CCC(C(=O)Nc3ccc4c(c3)OCCO4)CC2)c1 | 146* | 105 | 1 | 1 | 109 | -6 | 104 | 2 | 104
C/C(=N\NC(=O)c1cc(-c2cccc([N+](=O)[O-])c2)n[nH]1)c1ccc(F)cc1 | 106 | 103 | -12 | 0 | 94 | -4 | / | / | /
SMILES | MEKK3 PB1 HTS | MEKK2wt PB1 HTS | Apaf1 inhib | MEKK2mut PB1 HTS | DSG3 Ab inh | UBC13 polyUb | MEKK2wt confirm | MEKK2mut confirm | MEKK3 confirm
Cc1sc2nc(CN3CCC(C)CC3)nc(Cl)c2c1C | 161* | 111 | -5 | 6 | / | -21 | 97 | -3 | 95
Cc1cc(NC(=O)CSCC(=O)N(C)Cc2ccc(F)cc2)no1 | 104 | 109 | 16 | 8 | 102 | 19 | / | / | /
S=c1sscc1-c1ccccc1 | / | / | / | / | 108 | / | / | / | /
COc1ccc2[nH]c(=O)c(CN(Cc3ccccc3)C(=S)NCC3CCCO3)cc2c1 (stereo not drawn) | 98 | 85 | 10 | -12 | 99 | 4 | / | / | /
CCc1ccc(/C(C)=N/NC(=O)CNC(=O)/C=C/c2ccccc2OC)cc1 | 102 | 102 | 22 | -3 | / | 5 | / | / | /
COC(=O)c1sc(C(F)(F)F)c(-c2ccccc2)c1S(=O)(=O)N1CCOCC1 | / | / | / | / | 105 | / | / | / | /
O=C(NC(Cc1c[nH]c2ccccc12)C(=O)Nc1ccc(F)cc1)c1cccs1 (stereo not drawn) | 128* | 106 | 12 | 3 | 100 | 10 | 97 | -1 | 98
O=[N+]([O-])c1ccc(C[n+]2cccc3ccccc32)cc1 | 104 | 84 | -8 | 98* | 241 | 6 | 94 | -30 | 96
COc1cc(O)c(C(CC(=O)N2CCCC(C)C2)c2ccc(N(C)C)cc2)c(OC)c1 (stereo not drawn) | 127 | 158* | 15 | 2 | 108 | -6 | 103 | 0 | 101
COc1ccccc1-n1c(SCC(=O)N2CCOCC2)nc2ccccc2c1=O | 99 | 95 | 0 | -7 | 96 | -2 | / | / | /
C=CCc1ccc(OCCOc2ccc(/C=N/n3cnnc3)cc2OCC)c(OC)c1 | 111 | 116 | 0 | 27* | 104 | 7 | 101 | -7 | 104
Cc1ccc(OCCNC(=O)CCc2ccccc2)cc1C | / | / | 0 | / | 104 | 0 | / | / | /
Cc1nnc(Nc2ccccc2)n(N)c1=O | 0.0*[inhibitor] | -1.0*[inhibitor] | -2 | -21 | 101 | 7 | 104 | 7 | 104
COc1ccc(C(=O)NCCN2CCN(C(=O)c3ccc(OC)cc3)CC2)cc1 | 105 | 108 | 5 | 5 | 107 | -13 | / | / | /
